Reference: ChEMBL document CHEMBL4177552, “Synthesis and hyperpolarisation of eNOS substrates for quantification of NO production by 1H NMR spectroscopy” (Bioorg Med Chem, 2017)
Where a SMILES comes first, the peptide text is derived from it.

Target: T1, Nitric oxide synthase 3 (Bos taurus) (UniProt P29473)
T1 sequence (whole entry): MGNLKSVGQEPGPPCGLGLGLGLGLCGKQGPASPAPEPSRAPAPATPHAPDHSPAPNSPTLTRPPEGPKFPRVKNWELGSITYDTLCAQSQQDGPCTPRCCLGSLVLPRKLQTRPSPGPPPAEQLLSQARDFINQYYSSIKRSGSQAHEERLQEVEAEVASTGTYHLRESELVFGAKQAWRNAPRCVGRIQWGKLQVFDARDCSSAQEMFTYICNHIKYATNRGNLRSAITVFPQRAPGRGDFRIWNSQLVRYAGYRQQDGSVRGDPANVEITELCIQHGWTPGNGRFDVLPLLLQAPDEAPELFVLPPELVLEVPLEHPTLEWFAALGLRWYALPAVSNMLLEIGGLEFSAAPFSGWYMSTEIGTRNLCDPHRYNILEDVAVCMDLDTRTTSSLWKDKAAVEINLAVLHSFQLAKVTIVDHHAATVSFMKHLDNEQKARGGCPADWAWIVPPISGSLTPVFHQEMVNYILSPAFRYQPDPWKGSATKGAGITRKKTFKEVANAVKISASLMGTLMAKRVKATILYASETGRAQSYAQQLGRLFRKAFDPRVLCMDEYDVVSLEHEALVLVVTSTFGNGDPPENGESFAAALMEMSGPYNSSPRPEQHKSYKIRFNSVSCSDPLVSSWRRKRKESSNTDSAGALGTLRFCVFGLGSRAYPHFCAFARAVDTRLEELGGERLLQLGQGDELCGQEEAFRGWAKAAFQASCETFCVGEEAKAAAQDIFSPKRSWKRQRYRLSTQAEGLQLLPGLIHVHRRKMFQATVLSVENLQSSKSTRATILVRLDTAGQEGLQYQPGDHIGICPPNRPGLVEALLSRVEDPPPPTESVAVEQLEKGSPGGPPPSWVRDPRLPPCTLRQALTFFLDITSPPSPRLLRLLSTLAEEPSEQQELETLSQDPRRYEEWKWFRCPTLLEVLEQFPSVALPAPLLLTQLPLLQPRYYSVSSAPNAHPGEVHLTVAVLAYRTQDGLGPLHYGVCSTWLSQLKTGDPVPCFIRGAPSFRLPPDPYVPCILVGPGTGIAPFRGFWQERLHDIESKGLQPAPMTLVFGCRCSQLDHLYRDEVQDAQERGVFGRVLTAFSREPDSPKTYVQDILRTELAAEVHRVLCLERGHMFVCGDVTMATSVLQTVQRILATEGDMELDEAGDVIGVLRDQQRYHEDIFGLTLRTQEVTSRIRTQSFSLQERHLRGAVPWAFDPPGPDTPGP
Assay: Substrate activity at recombinant bovine eNOS assessed as enzyme mediated nitrite production after 40 mins by Griess reagent base LDH assay
In short: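 Run for 40 min alongside an l-arginine positive control and a negative control. Stopped with ice-cold 20 mM HEPES pH 5.5, 2 mM EDTA, 2 mM EGTA. NO-derived nitrite quantified by Griess colorimetry (nitrate/nitrite LDH method).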

| Structure (SMILES) | Activity |
| --- | --- |
| N=C(N)NCCC[C@H](N)C(=O)Nc1ccncc1 | 22 µM |
| N=C(N)NCCC[C@H](N)C(=O)NCc1cccnc1 | 22 µM |
| CC(=O)N[C@@H](CCCN/C(N)=N/O)C(=O)NCc1ccncc1 | 27 µM |
| N=C(N)NCCC[C@H](N)C(=O)NCc1ccncc1 | 48 µM |
| CN(Cc1ccncc1)C(=O)[C@@H](N)CCCNC(=N)N | 21 µM |
| N=C(N)NCCC[C@H](N)C(=O)N[C@@H](Cc1cccnc1)C(=O)O (HELM PEPTIDE1{R.[O=C(O)[C@H](Cc1cccnc1)N[*:1]]}$$$$V2.0) | 38 µM |
| N/C(=N\O)NCCCCC(=O)NCc1ccncc1 | 29 µM |
| CN(Cc1cccnc1)C(=O)[C@@H](N)CCCNC(=N)N | 23 µM |
| N/C(=N\O)NCCC[C@H](N)C(=O)NCc1ccncc1 | 26 µM |
| CC(NC(=O)[C@@H](N)CCCNC(=N)N)c1cccnc1 (stereo partly drawn) | 26 µM |
| N=C(N)NCCC[C@H](N)C(=O)O | 25 µM |
| CC(NC(=O)[C@@H](N)CCCNC(=N)N)c1ccncc1 (stereo partly drawn) | 20 µM |

Tested on: not listed separately
Assay: Drug metabolism is PBS buffer assessed as compound conversion after 3 hrs by 1H NMR spectroscopy

| Structure (SMILES) | degraded at 3 h |
| --- | --- |
| N=C(N)NCCC[C@H](N)C(=O)Nc1ccncc1 | 41% |
